Screens (PubChem BioAssay)
proCasp7 act: procaspase-7 activators, primary screen, counter-screen for procaspase-3 activator project, biochemical, absorbance, HTS, human | Caspase-7 (Homo sapiens), P55210 | recombinant procaspase-7, Ac-DEVD-pNA absorbance 405 nm; D23A/D198A/D206A triple mutant, cannot self-cleave; scale: DMSO 0, 5 µM enzyme 100 | activation, % at 8.5 µM | actives 0.093% (n = 330,000) | AID 463210, 2010;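 active means percent activation above the screen-wide mean plus 3 SD, cut at about 25% in these data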
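Assay system: Uncleavable procaspase-7 mutant enzyme | Input: 2 µM procaspase-7 mutant as dispensed | Timing: 1 h compound preincubation, 2 h substrate cleavage, 25 °C | Repeats: One well per compound | Control set: DMSO wells as 0%, DMSO with 5 µM added PC-7 as 100% | Technique: Epi-absorbance of released pNA at 405 nm, two timepoints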
Lipid droplet: inhibitors of hepatocyte lipid droplet formation, primary screen, imaging, high-throughput imaging, BODIPY stain; AML12 mouse hepatocytes, oleate lipid droplets; actives 0.4% (n = 240,000); AID 1656, 2009; inhibition, % at 6.5 µM;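 active means lipid droplet intensity inhibited by at least 50%, with more than 500 cells counted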
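System: AML12 hepatocytes (mouse). Probe or stimulus: oleic acid at 100 µM to induce lipid droplet formation. Times: overnight treatment with compound plus oleate. Detection: Image-based BODIPY and DAPI two-channel analysis. Evaluation: percent inhibition of filter-corrected integrated lipid droplet intensity per well.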
FXN GAA850 act: FXN promoter activators, primary screen, cell-based, luciferase luminescence, HEK293 lucGAA850; HEK293 lucGAA850 FXN promoter luciferase reporter, 24 h; percent of 10 µM SAHA response; activation, % at 6 µM; actives 0.56% (n = 360,000);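 active means activation above the average of all compounds screened plus 3 SD, cutoff fixed separately per campaign, cut at about 7.5% in these data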;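 further: 0% = DMSO wells and 100% = 10 µM SAHA wells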
procasp3 activ: activators of human procaspase-3 D3A mutant, primary screen, biochemical, absorbance, PC-3 D3A mutant, single concentration; Caspase-3 (Homo sapiens), P42574; recombinant procaspase-3 D3A, Ac-DEVD-pNA absorbance 405 nm; activation, % at 8.5 µM; actives 0.11% (n = 330,000);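 active means activation above the mean of all tested compounds plus 3 SD, cut at about 21% in these data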;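 further: 0% = DMSO alone and 100% = DMSO wells spiked with extra 5 µM PC-3 D3A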
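Assay system – Procaspase-3 D3A mutant, all three cleavage aspartates alanine · Controls – DMSO-only low control, 5 µM PC-3 D3A high control · Schedule – 1 h compound preincubation, 2 h substrate hydrolysis at 25 °C · Signal – 405 nm absorbance of p-nitroaniline, reads at 0 and 120 min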
Rce1 inhib: yeast Rce1p protease inhibitors, primary screen, biochemical, fluorescence, cell-free homogeneous; CAAX prenyl protease 2 (Saccharomyces cerevisiae (strain ATCC 204508 / S288c)), Q03530; yeast membranes, quenched prenylated peptide cleavage fluorescence; calls only; actives 0.27% (n = 290,000); AID 2563, 2010;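 active means fall in fluorescence gain of 50% or more versus controls, with final raw signal at or below 3038400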;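 further: plate controls were neutral control wells for no effect and wells lacking membranes for full effect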
pCIP destab: p/CIP-EGFP fusion destabilizers, primary screen, fluorescence, F442A cells; 16 h; decrease of EGFP signal, % at 10 µM; AID 1984, 2009; actives 0.01% (n = 290,000); Q05BA5;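 active means EGFP signal decrease of at least 30% at 10 µM or well 3 SD below plate mean, unless failing retest; inactive means the rest, including hits failing retest or dose response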
GAA30 counter: GAA30 FXN promoter activators, confirmation, counter-screen for GAA850 frataxin promoter activator project, cell-based, luminescence, HEK293, lucGAA30, triplicate; actives 66% (n = 1,900); activation, % at 6 µM; HEK293 lucGAA30 FXN promoter luciferase, 24 h; DMSO = 0%, 5 µM ipriflavone = 100%; shares compounds with FXN GAA850 act;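 active means mean activation above the mean of solvent-only control wells plus 3 SD, cut at about 22% in these data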;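 further: counterscreen of GAA850 promoter hits where activity marks nonselective or luminescence artifacts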
FXN GAA850 conf: FXN GAA850 promoter activators in reporter cells, confirmation, cell-based, luminescence, HEK293 lucGAA850, triplicate. shares compounds with FXN GAA850 act. HEK293 lucGAA850 FXN promoter luciferase reporter, 24 h; 100% = activation by SAHA. activation, % at 6 µM. actives 86% (n = 1,900). AID 588351, 2011;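 active means mean activation above a set limit taken from the primary screen, cut at about 8% in these data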;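 further: 0% = DMSO wells and 100% = 10 µM SAHA wells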
* = called active by the depositor; i = inactive; / = no result given. Hits are enriched below; roughly 1.2% of the tested compounds scored in any of these assays.

SMILES	proCasp7 act	Lipid droplet	FXN GAA850 act	procasp3 activ	Rce1 inhib	pCIP destab	GAA30 counter	FXN GAA850 conf
CN1CCN(c2ccc(NC(=O)c3cc4ccccc4o3)cc2)CC1	-6	4	7.7*	2	i	0	138*	39*
CC(=O)Nc1ccc(/C=N/Nc2nc3ccccc3[nH]2)cc1	-14	-6	4	4	/	-7	/	/
COc1ccccc1-c1nc(-c2ccc(C)nc2OC)no1	-6	2	8.8*	3	i	-11	121*	40*
CCOC(=O)c1ccc2[nH]c3c(c2c1)CCCCC3=O	-7	4	8.1*	6	i	-13	65*	25*
CC(C)c1c(C(=O)N/N=C/c2ccoc2)nnn1-c1nonc1N	2	-3	-1	1	i	0	/	/
COc1ccc(C2=CC(=O)N(Nc3ccccc3)C2=O)cc1	-18	4	8.2*	-11	i	-18	25*	11*
C=CCC1CCCCC1=C(C#N)c1ccccc1 (centres undefined)	/	/	0	/	/	/	/	/
COc1ccc(OCc2cc(C(=O)NC(C)Cn3cncn3)no2)c(Cl)c1 (centres undefined)	8	4	4	1	i	2	/	/
CC(C)=C[C@H]1C[C@H](C)[C@H]2CC[C@H](C)c3c(O[C@@H]4O[C@@H](C)[C@@H](O)[C@@H](O)[C@@H]4O)c(O)c(C)c1c32	/	/	2	/	/	/	/	/
OC12CCCCC1C(c1ccc3c(c1)OCO3)N(Cc1ccccc1F)CC2 (centres undefined)	-4	/	1	4	i	-6	/	/
Cn1c(=NC(=O)c2cccc([N+](=O)[O-])c2)sc2ccccc21	2	-21	9.1*	-4	i	-6	120*	36*
CCCCn1cnc2c(SCc3ccccc3F)nc(N)nc21	/	/	8.3*	/	/	/	57*	25*
CCOc1ccc(-c2cccc(NC(=O)c3ccco3)c2)nn1	7	/	0	-4	i	/	/	/
COc1ccccc1N1N=C(C(=O)c2ccccc2)C2C(=O)N(c3ccc(Br)cc3)C(=O)C21 (centres undefined)	9	-50	1	5	i	-1	/	/
Cc1ccc(C(=O)OCC(=O)NC2CC2)cc1S(=O)(=O)N1CCOCC1	6	/	0	3	/	/	/	/
CN(C)CCNc1ccc2ncn3c4ccc(O)cc4c(=O)c1c23	/	/	8.4*	/	/	/	-42	26*
O=[N+]([O-])c1ccc(C[n+]2cccc3ccccc32)cc1	-7	32	0	6	i	-16	/	/
CC(=O)c1cccc(-c2ccnc3c2CC(C(=O)Nc2cccc(NS(C)(=O)=O)c2)O3)c1 (centres undefined)	/	/	-1	/	/	/	/	/
O=C1[C@H]2[C@@H](c3ccc(F)cc3)N3C(=O)N(c4cccc(Cl)c4)C(=O)[C@@]3(Cc3ccccc3)[C@H]2C(=O)N1C1CCCCC1	0	/	9.3*	3	i	/	13	7
O=C(Nc1ccc(Oc2ccccc2)cc1)c1csc([C@H]2C[C@H](O)[C@@H](CO)O2)n1	/	/	-8	/	/	/	/	/
CCCNC(=O)C1(C)CCN(Cc2ccc(C)c3ccccc23)C1 (centres undefined)	/	/	-1	/	/	/	/	/
O=C(N/N=C/c1ccccn1)c1ccc(Br)cc1	7	-19	23*	11	i	4	-105	-31
CC(C)Cc1nnc(NC(=O)c2cc3c(s2)CCC3)s1	-8	11	8.2*	3	i	4	95*	29*
COc1ccc(C(=O)CNc2cccc(F)c2)cc1	9	3	5	8	i	-8	/	/
COc1ccc(CN2CCN(c3ccc(F)cc3)CC2)c(OC)c1OC	3	-25	-2	-1	i	-1	/	/
SMILES	proCasp7 act	Lipid droplet	FXN GAA850 act	procasp3 activ	Rce1 inhib	pCIP destab	GAA30 counter	FXN GAA850 conf
COc1ccccc1CNC(=O)c1cccnc1	6	2	2	7	i	-14	/	/
c1ccc(CSc2nc3ccccc3[nH]2)cc1	-2	1	7.9*	7	i	7	91*	29*
COc1cc(SC)ccc1C(=O)Nc1ncc(Cl)cc1Cl	-1	-6	9.8*	-5	i	-1	119*	41*
CNC(=O)CSCc1cnn(-c2ccccc2)c1-n1cccc1	2	-9	-1	4	i	7	/	/
CC(C)[C@H](NC(=O)[C@@H]1Cc2c([nH]c3ccccc23)C2c3ccccc3C(=O)N21)C(=O)N1CCC[C@H]1C(=O)O (some centres undefined)	/	/	-2	/	/	/	/	/
COCCN1C[C@@H](CO)O[C@@H](n2cnc3c(NCCO)ncnc32)C1	/	/	-1	/	/	/	/	/
OC(c1ccc(F)cc1)c1nc(-c2cc3ccccc3o2)cs1 (centres undefined)	/	/	3	/	/	/	/	/
CCOC(=O)Cn1cnc2c(nnn2-c2ccc(F)cc2)c1=O	-1	4	0	-5	i	-4	/	/
CC1(C(=O)NS(=O)(=O)c2ccc(Cl)cc2)CCN1C(=O)C/C=C/c1ccccc1 (centres undefined)	/	/	1	/	/	/	/	/
CC1CCN(S(=O)(=O)c2ccc3c(c2)C(=NO)c2cc(S(=O)(=O)N4CCC(C)CC4)ccc2-3)CC1	-1	/	11*	11	/	/	-71	30*
